Results as given in the M2OR odorant receptor database.

Tests used:
Conditions in all cases: stereoisomer not certain
[1] = target: T1, UniProt Q8VGX8
T1 sequence (whole entry): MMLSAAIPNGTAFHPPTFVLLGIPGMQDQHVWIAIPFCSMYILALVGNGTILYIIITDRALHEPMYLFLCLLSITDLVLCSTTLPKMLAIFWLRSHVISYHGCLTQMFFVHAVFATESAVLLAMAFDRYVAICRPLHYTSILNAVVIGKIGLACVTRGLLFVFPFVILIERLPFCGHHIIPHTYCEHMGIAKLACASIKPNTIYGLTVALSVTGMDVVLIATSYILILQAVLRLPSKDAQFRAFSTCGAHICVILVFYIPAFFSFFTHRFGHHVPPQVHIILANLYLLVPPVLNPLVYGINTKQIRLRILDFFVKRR
Outline: (§1)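 Assay methods differ from source to source, frequently being transient luciferase assays in mammalian cell lines. For each receptor–molecule pair, the label responsive (active) applies when the original authors judged the measured signal statistically different from baseline, and non-responsive (inactive) applies otherwise.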

[2] = target: T2, UniProt Q8VGY6
T2 sequence (whole entry): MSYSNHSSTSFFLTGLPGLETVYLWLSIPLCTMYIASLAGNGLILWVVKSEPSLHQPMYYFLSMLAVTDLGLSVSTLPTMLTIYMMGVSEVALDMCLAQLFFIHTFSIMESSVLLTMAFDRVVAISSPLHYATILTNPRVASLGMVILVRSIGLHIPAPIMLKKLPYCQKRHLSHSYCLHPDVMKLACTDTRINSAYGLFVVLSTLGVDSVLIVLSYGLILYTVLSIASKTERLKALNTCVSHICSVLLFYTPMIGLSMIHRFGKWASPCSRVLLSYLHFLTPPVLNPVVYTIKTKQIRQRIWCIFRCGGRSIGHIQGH
Outline: as §1

[3] = target: T3, UniProt Q8VGZ2
T3 sequence (whole entry): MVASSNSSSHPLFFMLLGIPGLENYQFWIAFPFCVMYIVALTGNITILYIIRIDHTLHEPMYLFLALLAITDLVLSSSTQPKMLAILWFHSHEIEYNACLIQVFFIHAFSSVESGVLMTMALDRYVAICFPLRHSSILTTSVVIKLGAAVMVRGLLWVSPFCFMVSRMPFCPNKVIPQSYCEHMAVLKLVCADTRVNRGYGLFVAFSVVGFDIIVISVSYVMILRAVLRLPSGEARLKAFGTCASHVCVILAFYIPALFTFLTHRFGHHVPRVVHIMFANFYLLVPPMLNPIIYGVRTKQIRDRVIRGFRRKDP
Outline: as §1

[4] = target: T4, UniProt Q8VGZ7
T4 sequence (whole entry): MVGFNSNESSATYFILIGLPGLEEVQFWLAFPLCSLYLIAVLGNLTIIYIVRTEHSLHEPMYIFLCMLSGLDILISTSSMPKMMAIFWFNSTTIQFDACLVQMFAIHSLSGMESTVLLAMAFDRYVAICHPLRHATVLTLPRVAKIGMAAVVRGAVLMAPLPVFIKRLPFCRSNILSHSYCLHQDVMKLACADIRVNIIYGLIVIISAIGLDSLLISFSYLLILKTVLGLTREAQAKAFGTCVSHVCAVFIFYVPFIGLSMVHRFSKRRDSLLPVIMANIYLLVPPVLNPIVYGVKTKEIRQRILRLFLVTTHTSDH
Outline: as §1

[5] = target: T5, UniProt Q8VH10
T5 sequence (whole entry): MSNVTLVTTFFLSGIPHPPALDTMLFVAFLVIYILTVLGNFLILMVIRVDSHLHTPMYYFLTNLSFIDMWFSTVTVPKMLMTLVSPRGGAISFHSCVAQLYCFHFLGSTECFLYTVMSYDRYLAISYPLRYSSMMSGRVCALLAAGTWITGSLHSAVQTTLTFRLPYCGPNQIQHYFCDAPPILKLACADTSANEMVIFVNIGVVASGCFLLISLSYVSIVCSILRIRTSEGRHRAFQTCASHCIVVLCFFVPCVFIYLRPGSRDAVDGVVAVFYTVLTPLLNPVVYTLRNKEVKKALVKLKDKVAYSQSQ
Outline: as §1

[6] = target: T6, UniProt Q8VH16
T6 sequence (whole entry): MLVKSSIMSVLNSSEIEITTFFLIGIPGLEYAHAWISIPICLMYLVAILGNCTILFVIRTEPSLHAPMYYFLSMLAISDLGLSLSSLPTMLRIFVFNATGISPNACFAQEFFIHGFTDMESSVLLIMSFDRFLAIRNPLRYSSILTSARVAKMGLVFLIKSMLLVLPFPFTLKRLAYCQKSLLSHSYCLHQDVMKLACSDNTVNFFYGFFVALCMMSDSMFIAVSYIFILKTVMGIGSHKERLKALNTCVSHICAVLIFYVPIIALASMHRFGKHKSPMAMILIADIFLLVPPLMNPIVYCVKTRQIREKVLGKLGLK
Outline: as §1

[7] = target: T7, UniProt Q8VH20
T7 sequence (whole entry): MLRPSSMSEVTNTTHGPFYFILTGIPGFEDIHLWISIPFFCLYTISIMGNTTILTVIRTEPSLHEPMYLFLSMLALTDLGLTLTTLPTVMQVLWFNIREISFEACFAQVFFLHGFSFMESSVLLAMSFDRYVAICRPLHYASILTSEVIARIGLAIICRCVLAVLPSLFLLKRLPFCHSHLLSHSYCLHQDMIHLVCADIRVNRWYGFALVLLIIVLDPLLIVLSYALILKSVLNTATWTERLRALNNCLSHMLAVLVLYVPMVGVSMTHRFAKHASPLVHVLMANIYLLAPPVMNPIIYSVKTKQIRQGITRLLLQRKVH
Outline: as §1

[8] = target: T8, UniProt Q8VH21
T8 sequence (whole entry): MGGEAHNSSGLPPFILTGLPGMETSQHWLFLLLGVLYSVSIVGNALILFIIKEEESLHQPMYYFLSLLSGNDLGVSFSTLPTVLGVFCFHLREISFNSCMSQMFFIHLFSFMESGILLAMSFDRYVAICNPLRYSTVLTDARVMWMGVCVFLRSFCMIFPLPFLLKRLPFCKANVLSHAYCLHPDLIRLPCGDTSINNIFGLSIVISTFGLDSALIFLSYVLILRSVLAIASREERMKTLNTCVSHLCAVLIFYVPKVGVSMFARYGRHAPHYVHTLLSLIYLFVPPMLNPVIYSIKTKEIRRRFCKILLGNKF
Outline: as §1

[9] = target: T9, UniProt Q920P1
T9 sequence (whole entry): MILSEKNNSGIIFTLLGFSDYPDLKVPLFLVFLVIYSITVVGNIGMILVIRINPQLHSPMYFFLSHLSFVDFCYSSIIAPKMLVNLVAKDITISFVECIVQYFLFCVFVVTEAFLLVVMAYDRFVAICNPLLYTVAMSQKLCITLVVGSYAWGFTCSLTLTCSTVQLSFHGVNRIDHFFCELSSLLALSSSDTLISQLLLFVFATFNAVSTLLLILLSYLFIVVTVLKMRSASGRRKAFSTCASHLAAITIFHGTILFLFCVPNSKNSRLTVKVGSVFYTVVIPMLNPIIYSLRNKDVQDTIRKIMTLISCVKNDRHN
Outline: as §1

[10] = target: T10, UniProt Q8VH18
T10 sequence (whole entry): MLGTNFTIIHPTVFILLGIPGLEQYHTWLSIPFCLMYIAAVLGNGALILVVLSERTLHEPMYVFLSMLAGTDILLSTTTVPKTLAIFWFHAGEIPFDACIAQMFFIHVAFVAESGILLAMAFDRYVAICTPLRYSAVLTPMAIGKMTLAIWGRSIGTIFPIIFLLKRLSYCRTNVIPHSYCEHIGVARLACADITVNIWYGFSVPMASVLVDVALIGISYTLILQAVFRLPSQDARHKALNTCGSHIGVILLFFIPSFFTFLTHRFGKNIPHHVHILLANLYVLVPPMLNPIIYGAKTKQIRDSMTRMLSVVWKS
Outline: as §1

Measured: odorant receptor agonist call

CCCCCC(=O)CC
not listed: [9] | [10]
inactive: all other assays above

CC(=O)Oc1ccccc1
active: [5]
not listed: [9] | [10]
inactive: all other assays above

CCCCC(=O)O
active: [8]
not listed: [9] | [10]
inactive: all other assays above

CCCCOC=O
not listed: [9] | [10]
inactive: all other assays above

c1ccccc1
not listed: [10]
inactive: all other assays above

O=c1ccc2ccccc2o1
inactive: [1] | [2] | [3] | [4] | [5] | [7]

CC(C)=CCCC(C)=CCOC(=O)C(C)C
inactive: [3] | [4] | [6] | [7] | [8]

CCCCCCCCOC=O
inactive: [3] | [4] | [6] | [7] | [8]

C=C(C)C1CC=C(C)CC1 (stereo not given)
inactive: [3] | [4] | [6] | [7] | [8]

O=C([O-])CCCCCCCC(=O)[O-].[H+].[H+]
not listed: [2] | [5] | [9]
inactive: all other assays above

CCC(C(=O)O)c1ccccc1 (stereo not given)
inactive: [1] | [2] | [3] | [4] | [5] | [7]

O=C([O-])CCCCCCC(=O)[O-].[H+].[H+]
not listed: [2] | [5] | [9]
inactive: all other assays above

CC(C)=CCCC(C)=CCO
not listed: [10]
inactive: all other assays above

CCC=CCCC=CC=O
inactive: [3] | [4] | [6] | [7] | [8]

CC=C(C)C=O
inactive: [3] | [4] | [6] | [7]
active: [8]

C=CC(=O)CCCCC
inactive: [3] | [4] | [6] | [7] | [8]

CCCC(C)=O
not listed: [6] | [8] | [9]
inactive: all other assays above

CCC(C)c1nccnc1OC (stereo not given)
inactive: [3] | [4] | [6] | [7] | [8]

CCN(CC)CC
inactive: [3] | [4] | [6] | [7] | [8]

O=C(O)CCCCBr
inactive: [1] | [10]

CCCCOC(=O)C(C)OC(=O)CCC (stereo not given)
inactive: [1] | [2] | [3] | [4] | [5] | [7]

CC=CC(=O)C1=C(C)CCCC1(C)C
inactive: [3] | [4] | [6] | [7] | [8]

CCCCCCCC(=O)[O-].[H+]
inactive: [2] | [4] | [5]
active: [1] | [3] | [10] | [7]

CCCCCCC=CC=O
inactive: [3] | [4] | [6] | [7] | [8]

O=C(O)CCCBr
inactive: [1] | [10]

CCc1ccc(O)cc1
inactive: [3] | [4] | [6] | [7] | [8]

CCc1ncc(C)nc1CC
inactive: [3] | [4] | [6] | [7] | [8]

CCCCCCC(=O)[O-].[H+]
active: [1] | [3] | [10] | [7]
inactive: [2] | [4] | [5]

CCCCC=O
inactive: [3] | [4] | [6] | [10] | [7] | [8]

OCCc1ccccc1
inactive: [3] | [4] | [6] | [7] | [8]

C=C1C2CCC(C2)C1(C)C (stereo not given)
inactive: [3] | [4] | [6] | [7] | [8]

O=C(O)CCCCCC(=O)O
inactive: [1] | [10]

COc1cc(C(=O)O)ccc1O
active: [2]
not listed: [10]
inactive: all other assays above

O=C([O-])CCCCC(=O)[O-].[H+].[H+]
inactive: [1] | [10]

CC1CCC(C(C)C)C(=O)C1 (stereo not given)
inactive: [3] | [4] | [6] | [7] | [8]

O=C(O)CCCCCBr
active: [1] | [7]
inactive: [3] | [4] | [6] | [10] | [8]

CCCCCO
not listed: [6] | [8] | [9]
inactive: all other assays above

CCCCCC=CCCC=O
active: [3] | [7]
inactive: [4] | [6] | [8]

CC(C)=C1CCC(C)CC1=O (stereo not given)
inactive: [3] | [4] | [6] | [7] | [8]

CCSSCC
inactive: [3] | [4] | [6] | [7] | [8]

C=C(CC)CCCC(C)(C)O
inactive: [3] | [4] | [6] | [7] | [8]

CC(=O)OCc1ccc2c(c1)OCO2
inactive: [3] | [4] | [6] | [7] | [8]

Cc1ccc(C(C)C)c(O)c1
inactive: [3] | [4] | [6] | [7] | [8]
